Measurements: ChEMBL document CHEMBL1156153, “Novel benzofuran-3-one indole inhibitors of PI3 kinase-alpha and the mammalian target of rapamycin: hit to lead studies” (Bioorg Med Chem Lett, 2010)
pIC50: −log10 of the molar value. Values after ≈ are worked out from the molar mass of the structure shown.

target: Serine/threonine-protein kinase mTOR (Homo sapiens, UniProt P42345); assay: Inhibition of mTOR
In short: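 DELFIA-format mTOR kinase assay monitoring phosphorylation of His6-S6K substrate.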

SMILES	pIC50
COc1ccc2c(c1)c(/C=C1\Oc3cc(O)cc(O)c3C1=O)cn2C	7.21
O=C1/C(=C/c2c(-c3ccccn3)[nH]c3ccccc23)Oc2cc(O)cc(O)c21	7.66
O=C1/C(=C/c2c(-c3ccccc3)[nH]c3ccccc23)Oc2cc(O)cc(O)c21	6.89
COc1ccc2c(c1)c(/C=C1\Oc3cc(O)cc(O)c3C1=O)cn2CCCN(C)C	5.67
O=C1/C(=C/c2c[nH]c3ccccc23)Oc2cc(O)cc(O)c21	5.04

Further lines, results first:

pIC50	SMILES
5.78	COc1ccc2c(c1)c(/C=C1\Oc3cc(O)cc(O)c3C1=O)cn2CCCN1CCN(CCO)CC1
6.10	Cn1cc(/C=C2\Oc3cc(O)cc(O)c3C2=O)c2ccccc21
7.02	Cn1c(-c2ccccc2)c(/C=C2\Oc3cc(O)cc(O)c3C2=O)c2ccccc21

target: Phosphatidylinositol 4,5-bisphosphate 3-kinase catalytic subunit alpha isoform (Homo sapiens, UniProt P42336); assay: Inhibition of PI3Kalpha
Sequence (P42336 whole entry, canonical isoform): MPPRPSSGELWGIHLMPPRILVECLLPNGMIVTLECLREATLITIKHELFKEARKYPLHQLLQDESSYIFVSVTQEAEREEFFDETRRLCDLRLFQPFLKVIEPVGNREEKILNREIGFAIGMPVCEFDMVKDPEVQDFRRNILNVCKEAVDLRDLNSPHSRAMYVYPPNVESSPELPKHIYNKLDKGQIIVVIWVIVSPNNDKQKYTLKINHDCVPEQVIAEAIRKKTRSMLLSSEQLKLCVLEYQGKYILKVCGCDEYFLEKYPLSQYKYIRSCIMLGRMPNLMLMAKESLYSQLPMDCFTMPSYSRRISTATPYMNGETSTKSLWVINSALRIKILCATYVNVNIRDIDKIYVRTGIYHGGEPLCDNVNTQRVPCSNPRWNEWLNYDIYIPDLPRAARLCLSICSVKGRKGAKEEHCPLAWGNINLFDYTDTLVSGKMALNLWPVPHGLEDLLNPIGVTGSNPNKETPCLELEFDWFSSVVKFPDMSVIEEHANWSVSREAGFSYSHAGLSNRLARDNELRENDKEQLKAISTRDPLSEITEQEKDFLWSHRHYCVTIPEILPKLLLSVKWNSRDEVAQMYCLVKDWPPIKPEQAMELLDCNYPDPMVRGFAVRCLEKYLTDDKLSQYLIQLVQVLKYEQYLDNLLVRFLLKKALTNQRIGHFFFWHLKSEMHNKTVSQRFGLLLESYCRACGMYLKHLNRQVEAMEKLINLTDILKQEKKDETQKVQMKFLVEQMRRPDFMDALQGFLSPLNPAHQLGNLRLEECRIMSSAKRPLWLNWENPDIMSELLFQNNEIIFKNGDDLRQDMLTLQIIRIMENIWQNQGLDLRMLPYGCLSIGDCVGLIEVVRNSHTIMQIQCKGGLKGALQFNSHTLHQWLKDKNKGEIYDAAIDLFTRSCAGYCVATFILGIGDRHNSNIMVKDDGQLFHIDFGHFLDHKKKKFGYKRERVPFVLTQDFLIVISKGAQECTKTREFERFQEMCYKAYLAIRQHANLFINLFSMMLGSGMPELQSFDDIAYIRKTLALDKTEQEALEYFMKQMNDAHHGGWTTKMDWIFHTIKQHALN

SMILES	pIC50
COc1ccc2c(c1)c(/C=C1\Oc3cc(O)cc(O)c3C1=O)cn2C	6.97
O=C1/C(=C/c2c(-c3ccccn3)[nH]c3ccccc23)Oc2cc(O)cc(O)c21	5.44
O=C1/C(=C/c2c(-c3ccccc3)[nH]c3ccccc23)Oc2cc(O)cc(O)c21	5.99
COc1ccc2c(c1)c(/C=C1\Oc3cc(O)cc(O)c3C1=O)cn2CCCN(C)C	7.40
O=C1/C(=C/c2c[nH]c3ccccc23)Oc2cc(O)cc(O)c21	5.17

Now from value to compound:

pIC50	SMILES
7.43	COc1ccc2c(c1)c(/C=C1\Oc3cc(O)cc(O)c3C1=O)cn2CCCN1CCN(CCO)CC1
5.57	Cn1c(-c2ccccc2)c(/C=C2\Oc3cc(O)cc(O)c3C2=O)c2ccccc21

target: Phosphatidylinositol 4,5-bisphosphate 3-kinase catalytic subunit gamma isoform (Homo sapiens, UniProt P48736); assay: Inhibition of PI3Kgamma
Sequence (P48736 whole entry, canonical isoform): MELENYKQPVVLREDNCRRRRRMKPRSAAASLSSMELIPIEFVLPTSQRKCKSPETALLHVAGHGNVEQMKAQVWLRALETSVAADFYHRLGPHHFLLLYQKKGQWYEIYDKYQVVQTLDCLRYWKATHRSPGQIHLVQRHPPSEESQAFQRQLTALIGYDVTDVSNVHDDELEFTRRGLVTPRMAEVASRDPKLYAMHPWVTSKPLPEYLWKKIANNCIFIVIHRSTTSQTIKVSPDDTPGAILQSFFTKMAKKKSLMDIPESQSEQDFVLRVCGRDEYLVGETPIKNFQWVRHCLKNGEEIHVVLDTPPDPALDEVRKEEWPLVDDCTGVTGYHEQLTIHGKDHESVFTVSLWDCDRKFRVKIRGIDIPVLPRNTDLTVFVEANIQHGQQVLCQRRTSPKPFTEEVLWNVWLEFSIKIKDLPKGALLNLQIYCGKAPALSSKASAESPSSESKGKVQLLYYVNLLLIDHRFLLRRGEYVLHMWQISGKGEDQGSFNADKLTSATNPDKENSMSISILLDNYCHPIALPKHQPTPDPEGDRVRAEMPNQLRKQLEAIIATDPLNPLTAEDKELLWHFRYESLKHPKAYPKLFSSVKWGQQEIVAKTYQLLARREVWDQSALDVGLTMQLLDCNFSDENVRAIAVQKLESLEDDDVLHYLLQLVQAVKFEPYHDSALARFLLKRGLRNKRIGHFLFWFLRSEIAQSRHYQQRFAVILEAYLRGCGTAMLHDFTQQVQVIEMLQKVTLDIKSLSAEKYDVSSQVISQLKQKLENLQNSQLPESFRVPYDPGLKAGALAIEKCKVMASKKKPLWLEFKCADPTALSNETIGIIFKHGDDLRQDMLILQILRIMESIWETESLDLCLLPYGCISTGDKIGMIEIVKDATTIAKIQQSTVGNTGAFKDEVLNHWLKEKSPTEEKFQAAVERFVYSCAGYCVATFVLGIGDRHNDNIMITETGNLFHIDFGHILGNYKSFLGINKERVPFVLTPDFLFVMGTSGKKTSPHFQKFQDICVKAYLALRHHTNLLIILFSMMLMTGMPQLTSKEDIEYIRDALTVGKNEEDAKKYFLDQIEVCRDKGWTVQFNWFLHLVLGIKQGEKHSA
In short: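 Fluorescence polarization assays for PI3K-α (p110α) and PI3K-γ (p110γ) monitored PIP3 production.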

pIC50	SMILES
6.23	COc1ccc2c(c1)c(/C=C1\Oc3cc(O)cc(O)c3C1=O)cn2C
5.56	O=C1/C(=C/c2c(-c3ccccc3)[nH]c3ccccc23)Oc2cc(O)cc(O)c21
5.62	COc1ccc2c(c1)c(/C=C1\Oc3cc(O)cc(O)c3C1=O)cn2CCCN(C)C
5.87	COc1ccc2c(c1)c(/C=C1\Oc3cc(O)cc(O)c3C1=O)cn2CCCN1CCN(CCO)CC1

test system: not listed separately; assay: Aqueous solubility at pH 7.4; type: physicochemical
In short: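 Aqueous solubility measured at pH 7.4, reported in µg/mL.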

SMILES	solubility
O=C1/C(=C/c2c(-c3ccc(Cl)cc3)[nH]c3ccccc23)Oc2cc(O)cc(O)c21	1 µg/mL (≈ 2.48 µM)
O=C1/C(=C/c2c(-c3ccc(F)cc3)[nH]c3ccccc23)Oc2cc(O)cc(O)c21	1 µg/mL (≈ 2.58 µM)
COc1ccc2c(c1)c(/C=C1\Oc3cc(O)cc(O)c3C1=O)cn2C	1 µg/mL (≈ 2.96 µM)
O=C1/C(=C/c2c(-c3ccccn3)[nH]c3ccccc23)Oc2cc(O)cc(O)c21	3 µg/mL (≈ 8.1 µM)
O=C1/C(=C/c2c(-c3ccccc3)[nH]c3ccccc23)Oc2cc(O)cc(O)c21	1 µg/mL (≈ 2.71 µM)
COc1ccc2c(c1)c(/C=C1\Oc3cc(O)cc(O)c3C1=O)cn2CCCN(C)C	32 µg/mL (≈ 78.3 µM)
O=C1/C(=C/c2c[nH]c3ccc(Cl)cc23)Oc2cc(O)cc(O)c21	1 µg/mL (≈ 3.05 µM)
O=C1/C(=C/c2c[nH]c3ccccc23)Oc2cc(O)cc(O)c21	14 µg/mL (≈ 47.7 µM)

The next lines start with the values.

solubility	SMILES
1 µg/mL (≈ 2.38 µM)	O=C1/C(=C/c2c(-c3ccc4ccccc4c3)[nH]c3ccccc23)Oc2cc(O)cc(O)c21
25 µg/mL (≈ 50.7 µM)	COc1ccc2c(c1)c(/C=C1\Oc3cc(O)cc(O)c3C1=O)cn2CCCN1CCN(CCO)CC1
1 µg/mL (≈ 2.59 µM)	Cc1[nH]c2ccc(Br)cc2c1/C=C1\Oc2cc(O)cc(O)c2C1=O
2 µg/mL (≈ 6.51 µM)	Cn1cc(/C=C2\Oc3cc(O)cc(O)c3C2=O)c2ccccc21
2 µg/mL (≈ 5.22 µM)	Cn1c(-c2ccccc2)c(/C=C2\Oc3cc(O)cc(O)c3C2=O)c2ccccc21
